What was measured:
[1] = biological target: Voltage-gated inwardly rectifying potassium channel KCNH2 (Homo sapiens, UniProt Q12809); test: Inhibition of human ERG channel expressed in CHOK1 cells at 100 uM after 5 mins by patch clamp technique; type: cell-based; conditions: cho-k1, 5 min
Outline: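 CHO-K1 cells stably expressing hERG; automated patch clamp. Holding −80 mV, step to +50 mV for 2 s, then −40 mV for 2 s; tail peak current measured. Compound incubated 5 min.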

Cynomolgus monkey [2] = test: Cardiotoxicity in cynomolgus monkey assessed as change in pulse rate at 1000 mg/kg, po after 4 hrs relative to baseline; conditions: in vivo
[3] = biological target: T1, Renin (Macaca fascicularis) (UniProt Q6DLS0); test: Ratio of compound IC50 to aliskiren IC50 for renin in cynomolgus monkey plasma
T1 sequence (whole entry): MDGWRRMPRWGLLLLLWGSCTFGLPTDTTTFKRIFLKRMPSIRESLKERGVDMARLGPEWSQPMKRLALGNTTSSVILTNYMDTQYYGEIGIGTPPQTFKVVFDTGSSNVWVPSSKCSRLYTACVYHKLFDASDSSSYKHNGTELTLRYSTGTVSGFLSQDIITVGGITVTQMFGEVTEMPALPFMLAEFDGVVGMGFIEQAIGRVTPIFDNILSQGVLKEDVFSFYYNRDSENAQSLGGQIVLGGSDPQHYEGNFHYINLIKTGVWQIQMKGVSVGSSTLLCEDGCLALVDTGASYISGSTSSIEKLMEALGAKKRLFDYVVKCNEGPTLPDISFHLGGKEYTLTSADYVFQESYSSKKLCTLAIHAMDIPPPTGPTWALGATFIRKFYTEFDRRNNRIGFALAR

Cynomolgus monkey [4] = test: Inhibition of renin in po dosed furosemide pretreated cynomolgus monkey assessed as reduction in mean arterial blood pressure; type: functional, organism-based; conditions: Macaca fascicularis
Outline: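 Conscious freely moving telemetered cynomolgus monkeys (n = 6), furosemide 5 mg/kg/day im for 3 days before dosing; fasted from morning, fed ≥8 h post-dose. Oral 1, 3, 10 mg/kg or 1% methylcellulose, crossover design; arterial pressure recorded from −3 to 24 h; hourly mean MAP; mean ± SEM.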

Renin = biological target: T2, Renin (Macaca fascicularis, UniProt Q6DLS0); test: Inhibition of renin in cynomolgus monkey plasma after 1 hr by RIA
T2 sequence (Q6DLS0 whole entry): T1 sequence (whole entry)
Outline: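 Pooled mixed-gender EDTA cynomolgus monkey plasma with pH adjusting solution and Inhibitor A, compound in 1% DMSO final, incubated 1 h at 37 °C. Angiotensin I by competitive RIA; uninhibited and 4 °C controls define % inhibition; IC50 from four-parameter fit; ratio is compound IC50 over aliskiren IC50 in same plasma batch; ≥2 replicates.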

Sequence of Voltage-gated inwardly rectifying potassium channel KCNH2 (Q12809 whole entry): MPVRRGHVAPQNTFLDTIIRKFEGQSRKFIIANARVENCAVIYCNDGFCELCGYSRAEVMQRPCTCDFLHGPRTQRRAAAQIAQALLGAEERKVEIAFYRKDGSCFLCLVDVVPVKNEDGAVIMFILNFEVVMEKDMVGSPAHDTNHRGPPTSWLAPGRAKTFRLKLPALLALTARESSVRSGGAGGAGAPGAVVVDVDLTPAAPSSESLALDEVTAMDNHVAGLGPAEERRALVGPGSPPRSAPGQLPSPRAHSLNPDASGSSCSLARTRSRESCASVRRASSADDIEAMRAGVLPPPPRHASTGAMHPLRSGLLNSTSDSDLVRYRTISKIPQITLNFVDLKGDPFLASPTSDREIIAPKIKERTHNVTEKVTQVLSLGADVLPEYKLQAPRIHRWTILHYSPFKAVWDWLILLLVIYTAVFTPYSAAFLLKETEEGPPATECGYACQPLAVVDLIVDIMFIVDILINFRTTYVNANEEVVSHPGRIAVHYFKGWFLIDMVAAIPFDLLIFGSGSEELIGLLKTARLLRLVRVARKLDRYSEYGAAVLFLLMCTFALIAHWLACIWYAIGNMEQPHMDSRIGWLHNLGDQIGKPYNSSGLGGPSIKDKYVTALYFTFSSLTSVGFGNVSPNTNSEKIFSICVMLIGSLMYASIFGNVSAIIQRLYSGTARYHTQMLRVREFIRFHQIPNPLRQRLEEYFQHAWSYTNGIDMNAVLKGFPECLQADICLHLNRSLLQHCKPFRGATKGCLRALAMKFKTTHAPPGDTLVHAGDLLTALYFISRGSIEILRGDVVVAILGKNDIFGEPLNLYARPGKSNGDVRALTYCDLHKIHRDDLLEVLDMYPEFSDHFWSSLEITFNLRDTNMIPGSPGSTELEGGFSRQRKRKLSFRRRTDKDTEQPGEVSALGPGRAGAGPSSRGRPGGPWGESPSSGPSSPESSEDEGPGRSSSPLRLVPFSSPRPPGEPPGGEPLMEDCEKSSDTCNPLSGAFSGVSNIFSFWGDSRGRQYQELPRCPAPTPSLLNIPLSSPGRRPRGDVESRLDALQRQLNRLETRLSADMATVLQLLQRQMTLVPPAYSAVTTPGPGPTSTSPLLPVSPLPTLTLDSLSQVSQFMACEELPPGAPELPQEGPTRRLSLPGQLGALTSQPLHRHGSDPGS

With `CC[C@H](C[C@H](O)[C@@H](N)CN1CC(=O)N(c2ccccc2Cl)CC1(C)C)C(=O)N[C@H]1C2CC3CC1C[C@](O)(C3)C2.O=C(O)/C=C/C(=O)O` as the compound, how does the “inhibition (INH)” value [1] read?
The value was “Not Active”.

What about the Activity (Cynomolgus monkey [2]) of the same compound?
Its Activity is 0.3%.

What about the Ratio IC50 [3] of the same compound?
Its Ratio IC50 is 0.8.

What about the inhibition (Cynomolgus monkey [4]) of the same compound?
Its inhibition is “Dose-dependent effect”.

What about the IC50 (Renin) of the same compound?
Its IC50 is 6.3 nM.
